# Published values collected from several papers.
# Lines come from different studies, so protocols differ.
# Target: Serine/threonine-protein kinase Nek4 (NEK4, Homo sapiens, UniProt P51957)
SMILES,test,conditions,remaining binding [%]
c1cnn2ncc(-c3ccnc(N4CCC45COC5)n3)c2c1,binding,1 µM,68
O=C(Nc1c[nH]nc1C(=O)NC1CCNCC1)c1cc(F)cc(F)c1,"binding, competition with immobilised ligand",1 µM,91
Cn1nc(C(=O)NCc2ccc(C(=O)O)cc2)cc1-c1ccc2[nH]ccc2c1,"cell-free assay, competition with immobilised ligand",0.1 µM,84
CCN1CCN(Cc2ccc(C(=O)Nc3ccc(C)c(Oc4ccc5c(c4)CC(=O)N5)c3)cc2C(F)(F)F)CC1,"binding, competition with immobilised ligand",1 µM,100
c1cncc(-c2cccc(Nc3nccc(NC4CCCCC4)n3)c2)c1,"binding, competition with immobilised ligand",10 µM,100
Cn1nc(C(F)(F)F)cc1-c1cnc(N2CCc3cc(S(=O)(=O)Nc4c(F)cc(Cl)cc4F)cc(N4CCCC4=O)c32)nc1,"cell-free assay, competition with immobilised ligand",1 µM,72
N[C@@H]1CCN(c2nccc(-c3cnn4ncccc34)n2)C1,binding,1 µM,100
CCC(=O)N[C@H]1CC[C@@H](C(=O)N(C)c2ccc(-c3nc4ccccc4o3)cc2)C1,"cell-free assay, competition with immobilised ligand",1 µM,99
C[C@H]1CCN(c2nccc(-c3cnn4ncccc34)n2)C1,binding,1 µM,81
COc1cnc(Nc2cccc(S(N)(=O)=O)c2)nc1N1CCN(c2ccccc2)C(=O)C1,"binding, competition with immobilised ligand",1 µM,79
O=C(c1ccc(Nc2ncc(Cl)c(-c3cc4ccccc4s3)n2)cc1)N1CCC(N2CCCC2)CC1,"binding, competition with immobilised ligand",1 µM,48
C[C@H](c1cccc(C#N)c1)n1cc(Cl)cc(C(N)=O)c1=N,"cell-free assay, competition with immobilised ligand",1 µM,100
O=C(NCCCN1CCOCC1)c1ccc(Nc2nccc(-c3cc4ccccc4s3)n2)cc1,"binding, competition with immobilised ligand",1 µM,100
F[C@@H]1CCN(c2nccc(-c3cnn4ncccc34)n2)C1,binding,1 µM,100
O=C(Nc1cccnn1)N1CC(C/C=C/c2cncc(Oc3ccc(C(F)(F)F)cn3)n2)C1,"cell-free assay, competition with immobilised ligand",1 µM,95
CC1CCCN1c1nccc(-c2cnn3ncccc23)n1 (stereo not drawn),binding,1 µM,100
COc1ncc2cc3ccccc3nc2c1C#N,"cell-free assay, competition with immobilised ligand",5 µM,93
COc1cnc(Nc2cccc(S(N)(=O)=O)c2)nc1N1CCN(c2ccccc2)CC1,"binding, competition with immobilised ligand",1 µM,95
C=CC(=O)N1CCC(C(=O)NCC(=O)N2CCN(c3nc(-c4cnc(N)nc4C(F)F)nc(N4CCOCC4)n3)CC2)CC1,"binding, competition with immobilised ligand",1 µM,81
Cc1cnc(Nc2ccc(C(=O)N3CCC(N4CCCC4)CC3)cc2)nc1-c1cc2ccccc2s1,"binding, competition with immobilised ligand",1 µM,59
CC(=O)C1=C(C)N(c2cccc(C(F)(F)F)c2)C(=O)N[C@@H]1c1ccc(C#N)nc1,"cell-free assay, competition with immobilised ligand",1 µM,93.9
